# Measured values from ChEMBL document CHEMBL1152518, “1,2,3-Selenadiazole thioacetanilides: synthesis and anti-HIV activity evaluation” (Bioorg Med Chem, 2009).
# Key:
# [1] = tested on: Human immunodeficiency virus 1; test: Antiviral activity against HIV1 3B infected in human MT4 cells assessed as inhibition of virus-induced cytopathic effect after 5 days by MTT assay; assay type: functional, organism-based; settings: Human immunodeficiency virus 1, 3B, MT4, 120 h
# In short: (§1)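 MT-4 cells, resuspended at 6 × 10⁵ cells/ml, infected with HIV-1 IIIB or HIV-2 ROD at 100–300 CCID₅₀. Test compound stocks were made at 10× final concentration. Read after 5 days as MTT reduction to formazan, absorbance at 540 and 690 nm. Median OD of three wells. EC₅₀ is the concentration giving 50% protection against virus-induced cytopathic effect.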
# [2] = tested on: Human immunodeficiency virus 2; test: Antiviral activity against HIV2 ROD infected in human MT4 cells assessed as inhibition of virus-induced cytopathic effect after 5 days by MTT assay; assay type: functional, organism-based; settings: Human immunodeficiency virus 2, ISOLATE ROD, MT4, 120 h; in short: as §1
# [3] = Cytotoxicity against mock-infected human MT4 cells after 5 days by MTT assay; assay type: cell-based
# In short: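 Mock-infected MT-4 cells at 6 × 10⁵ cells/ml, with culture medium in place of virus, exposed to compound (stocks at 10× final concentration) for 5 days. Viability read by MTT, absorbance at 540 and 690 nm, median OD of three wells. CC₅₀ is the concentration reducing OD540 of the mock-infected control by 50%.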
# [4] = Selectivity index, ratio of CC50 for mock-infected human MT4 cells to EC50 for HIV1 3B infected in human MT4 cells; assay type: toxicity, cell-based; settings: mock-infected (CC50) and HIV-1 3B infected (EC50)
# In short: (§2)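 Selectivity index is CC₅₀/EC₅₀. Both values come from MTT assays run over 5 days in MT-4 cells, mock-infected or infected with HIV-1 IIIB or HIV-2 ROD at 100–300 CCID₅₀. Median OD of three wells.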
# [5] = Selectivity index, ratio of CC50 for mock-infected human MT4 cells to EC50 for HIV2 ROD infected in human MT4 cells; assay type: toxicity, cell-based; settings: read-out: Ratio CC50/EC50; in short: as §2
# [6] = biological target: Human immunodeficiency virus type 1 reverse transcriptase (Human immunodeficiency virus 1, UniProt Q72547); test: Inhibition of wild type HIV1 reverse transcriptase
# [7] = biological target: Human immunodeficiency virus type 1 reverse transcriptase (Human immunodeficiency virus 1, UniProt Q72547, K103N/Y181C); test: Inhibition of HIV1 reverse transcriptase K103N/Y181C mutant
IC50 [6],SMILES,EC50 [1],EC50 [2],CC50 at 120 h [3],selectivity ratio [4],selectivity ratio [5],EC50 [6],EC50 [7]
–,O=C(CSc1[se]nnc1-c1ccc(Cl)c(Cl)c1)Nc1cccnc1Cl,> 24.8 µM,> 24.8 µM,24.8 µM,< 1,< 1,–,–
0.005 µM,Cc1cc(C)c(-n2nnnc2SCC(=O)Nc2ccccc2Cl)c(C)c1,–,–,–,–,–,–,–
–,Cc1ccc(-n2c(C)nnc2SCC(=O)Nc2ccccc2)cc1,–,–,–,–,–,2.05 µM,–
–,O=C(CSc1[se]nnc1-c1ccc(Cl)c(Cl)c1)Nc1ccccc1Cl,> 23.4 µM,> 23.4 µM,23.4 µM,< 1,< 1,–,–
–,O=C(CSc1[se]nnc1-c1ccc(Cl)c(Cl)c1)Nc1nccs1,> 8.68 µM,> 8.68 µM,8.68 µM,< 1,< 1,–,–
–,COC(=O)c1ccsc1NC(=O)CSc1[se]nnc1-c1ccc(Cl)c(Cl)c1,> 22 µM,> 22 µM,22 µM,< 1,< 1,–,–
–,O=C(CSc1[se]nnc1-c1ccc(Cl)c(Cl)c1)Nc1ccccc1F,> 26.9 µM,> 26.9 µM,26.9 µM,< 1,< 1,–,–
–,Cc1ccc(NC(=O)CSc2[se]nnc2-c2ccc(Cl)c(Cl)c2)c(Br)c1,≥ 8.71 µM,> 22.9 µM,22.9 µM,–,< 1,–,–
–,Cc1ccc(NC(=O)CSc2nnc(C)n2-c2ccccc2)c(Br)c1,–,–,–,–,–,0.1 µM,1.3 µM
–,CC(=O)c1ccc(NC(=O)CSc2[se]nnc2-c2ccc(Cl)c(Cl)c2)c(Br)c1,2.45 µM,> 18.9 µM,18.9 µM,8,< 1,–,–
–,O=C(CSc1[se]nnc1-c1ccc(Cl)c(Cl)c1)Nc1ccc(Cl)cc1,5.59 µM,> 16.8 µM,16.8 µM,3,< 1,–,–
–,Cc1ccc2sc(NC(=O)CSc3[se]nnc3-c3ccc(Cl)c(Cl)c3)nc2c1,> 10.2 µM,> 10.2 µM,10.2 µM,< 1,< 1,–,–
–,Cc1ccccc1NC(=O)CSc1[se]nnc1-c1ccc(Cl)c(Cl)c1,5.56 µM,> 22.3 µM,22.3 µM,4,< 1,–,–
–,Cc1ccc(NC(=O)CSc2[se]nnc2-c2ccc(Cl)c(Cl)c2)c([N+](=O)[O-])c1,5.42 µM,> 26.3 µM,26.3 µM,5,< 1,–,–
–,O=C(CSc1[se]nnc1-c1ccc(Cl)c(Cl)c1)Nc1ccccc1[N+](=O)[O-],≥ 6.84 µM,> 26.6 µM,26.6 µM,–,< 1,–,–
–,O=C(CSc1[se]nnc1-c1ccc(Cl)c(Cl)c1)Nc1ccccc1Br,> 23.6 µM,> 23.6 µM,23.6 µM,< 1,< 1,–,–
–,Cc1cccc(NC(=O)CSc2[se]nnc2-c2ccc(Cl)c(Cl)c2)c1C,> 12.8 µM,> 12.8 µM,12.8 µM,< 1,< 1,–,–
–,Cc1cccc(C)c1NC(=O)CSc1[se]nnc1-c1ccc(Cl)c(Cl)c1,> 7 µM,> 7 µM,7 µM,< 1,< 1,–,–
–,O=C(CSc1[se]nnc1-c1ccc(Cl)c(Cl)c1)Nc1ccccn1,> 31.4 µM,> 31.4 µM,31.4 µM,< 1,< 1,–,–
–,O=C(CSc1[se]nnc1-c1ccc(Cl)c(Cl)c1)Nc1ccccc1,≥ 6.07 µM,> 19 µM,19 µM,63,< 1,–,–
–,Cc1ccc(NC(=O)CSc2[se]nnc2-c2ccc(Cl)c(Cl)c2)cc1,6.65 µM,> 13.3 µM,13.3 µM,2,< 1,–,–
